From ChEMBL document CHEMBL1811781, “Arthrinins A-D: novel diterpenoids and further constituents from the sponge derived fungus Arthrinium sp” (Bioorg Med Chem, 2011)
pIC50: −log10 of the molar value. Calls of active or inactive are those of the source. No cut-off for these calls is given here.

What was measured:
Aurora kinase B = Aurora kinase B (Homo sapiens, UniProt Q96GD4); experiment: Inhibition of recombinant Aurora-b assessed as 33Pi incorporation after 60 mins by scintillation counting
How it was run: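 Substrate tetra(LRRWSLG) with recombinant Aurora-B. Buffer is 70 mM HEPES-NaOH pH 7.5, 3 mM MgCl2, 3 mM MnCl2, orthovanadate, 1.2 mM DTT, PEG, with 1 µM [γ-33P]-ATP. After 60 min at 30 °C, 2% H3PO4 stop, NaCl washes, 33Pi counted. IC50 fitted from 10 singlicate concentrations.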

[1] = molecular target: Vascular endothelial growth factor receptor 2 (Homo sapiens, UniProt P35968); experiment: Inhibition of recombinant VEGF-R2 assessed as 33Pi incorporation after 60 mins by scintillation counting
How it was run: (§1)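 Tyrosine kinases assayed on poly(Glu,Tyr) in 70 mM HEPES-NaOH pH 7.5, 3 mM MgCl2, 3 mM MnCl2, orthovanadate, 1.2 mM DTT, PEG, 1 µM [γ-33P]-ATP; 30 °C for 60 min, then 2% H3PO4 stop, saline wash, 33Pi scintillation. IC50 derived from residual activity at 10 concentrations in singlicate.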

[2] = molecular target: Tyrosine-protein kinase receptor UFO (Homo sapiens, UniProt P30530); experiment: (§2) Inhibition of recombinant AXL assessed as 33Pi incorporation after 60 mins by scintillation counting; how it was run: as §1
[3] = molecular target: Dual specificity mitogen-activated protein kinase kinase 1 (Homo sapiens, UniProt Q02750); experiment: Inhibition of wild type MEK1 assessed as 33Pi incorporation after 60 mins by scintillation counting
How it was run: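 ERK2-KR is the substrate for wild-type MEK1 in 70 mM HEPES-NaOH pH 7.5 containing 3 mM MgCl2, 3 mM MnCl2, orthovanadate, 1.2 mM DTT, PEG and 1 µM [γ-33P]-ATP. Reaction runs 60 min at 30 °C and is stopped with 2% H3PO4; incorporated 33Pi is counted after washing. IC50 comes from 10 concentrations tested once each.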

HUVEC = experiment: Inhibition of VEGF-A induced HUVEC cell sprouting after 24 hrs by angiogenesis assay; type: functional, cell-based; conditions: Homo sapiens
How it was run: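 HUVEC spheroids (500 cells, formed overnight in hanging drops) embedded in collagen gel. Compound plus VEGF-A (25 ng/mL final) added after 30 min; 37 °C for 24 h, then paraformaldehyde fixation. Mean cumulative sprout length of 10 random spheroids per point; seven concentrations, 10 µM to 10 nM, in singlicate for IC50.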

[4] = molecular target: Serine/threonine-protein kinase Nek2 (Homo sapiens, UniProt P51955); experiment: (§3) Inhibition of recombinant NEK2 assessed as 33Pi incorporation after 60 mins by scintillation counting
How it was run: (§4)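 NEK2 reaction on RB-CTF substrate. Contains 70 mM HEPES-NaOH pH 7.5, 3 mM MgCl2/MnCl2, orthovanadate, 1.2 mM DTT, PEG and 1 µM [γ-33P]-ATP. Incubation is 30 °C, 60 min, followed by 2% H3PO4 stop, 0.9% NaCl washes and 33Pi scintillation counting. IC50 from 10 concentrations in singlicate.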

[5] = molecular target: Serine/threonine-protein kinase PLK1 (Homo sapiens, UniProt P53350); experiment: Inhibition of recombinant PLK1 assessed as 33Pi incorporation after 60 mins by scintillation counting
How it was run: (§5)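 Kinase reaction uses RBER-CHKtide as substrate in HEPES-NaOH pH 7.5 (70 mM) with 3 mM each MgCl2 and MnCl2, orthovanadate, 1.2 mM DTT, PEG and 1 µM [γ-33P]-ATP. Run at 30 °C for 60 min, quenched in 2% H3PO4, saline-washed, scintillation-counted. Residual activity at 10 concentrations (singlicate) gives IC50.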

Focal adhesion kinase 1 = Focal adhesion kinase 1 (Homo sapiens, UniProt Q05397); experiment: Inhibition of recombinant FAK assessed as 33Pi incorporation after 60 mins by scintillation counting; how it was run: as §1
[6] = molecular target: Insulin-like growth factor 1 receptor (Homo sapiens, UniProt P08069); experiment: Inhibition of recombinant IGF1-R assessed as 33Pi incorporation after 60 mins by scintillation counting; how it was run: as §1
[7] = molecular target: ALK tyrosine kinase receptor (Homo sapiens, UniProt Q9UM73); experiment: Inhibition of recombinant ALK assessed as 33Pi incorporation after 60 mins by scintillation counting; how it was run: as §1
[8] = molecular target: Hepatocyte growth factor receptor (Homo sapiens, UniProt P08581); experiment: Inhibition of wild type MET assessed as 33Pi incorporation after 60 mins by scintillation counting
How it was run: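 Wild-type MET phosphorylates poly(Ala,Glu,Lys,Tyr) in HEPES-NaOH pH 7.5 (70 mM) with 3 mM MgCl2, 3 mM MnCl2, orthovanadate, 1.2 mM DTT, PEG, 1 µM [γ-33P]-ATP, at 30 °C for 60 min. Stop with 2% H3PO4, wash, scintillation count. IC50 from residual activity at 10 singlicate concentrations.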

K562 [9] = experiment: Antiproliferative activity against human K562 cells up to 365 uM after 24 hrs by MTT assay; type: functional, cell-based
L5178Y = experiment: Antiproliferative activity against mouse L5178Y cells after 24 hrs by MTT assay; type: functional, cell-based; conditions: for pIC50: Mus musculus, L5178Y, 24 h, read-out: IC50; for IC50: l5178y
How it was run: (§6)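 Microplate MTT proliferation read-out, scored against untreated controls; each experiment run in triplicate.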

A2780 [10] = experiment: Antiproliferative activity against human cisplatin resistant A2780 cells after 24 hrs by MTT assay; type: functional, cell-based; conditions: for pIC50: Homo sapiens, A2780, 24 h, read-out: IC50; for IC50: a2780; how it was run: as §6
[11] = molecular target: Serine/threonine-protein kinase Nek6 (Homo sapiens, UniProt Q9HC98); experiment: Inhibition of recombinant NEK6 assessed as 33Pi incorporation after 60 mins by scintillation counting
How it was run: (§7)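 Recombinant kinase with GSK3(14-27) substrate in 70 mM HEPES-NaOH pH 7.5, 3 mM MgCl2, 3 mM MnCl2, Na-orthovanadate, 1.2 mM DTT, PEG, 1 µM [γ-33P]-ATP. Incubated 30 °C, 60 min, stopped with 2% H3PO4, washed with 0.9% NaCl, 33Pi counted. IC50 from residual activity over 10 concentrations in singlicate.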

[12] = molecular target: Serine/threonine-protein kinase pim-1 (Homo sapiens, UniProt P11309); experiment: Inhibition of recombinant PIM1 assessed as 33Pi incorporation after 60 mins by scintillation counting; how it was run: as §7
A2780 [13] = experiment: Antiproliferative activity against human A2780 cells after 24 hrs by MTT assay; type: functional, cell-based; conditions: for pIC50: Homo sapiens, A2780, 24 h, read-out: IC50; for IC50: a2780; how it was run: as §6
[14] = molecular target: RAC-alpha serine/threonine-protein kinase (Homo sapiens, UniProt P31749); experiment: Inhibition of recombinant AKT1 assessed as 33Pi incorporation after 60 mins by scintillation counting; how it was run: as §7
[15] = molecular target: Proto-oncogene tyrosine-protein kinase Src (Homo sapiens, UniProt P12931); experiment: Inhibition of recombinant SRC assessed as 33Pi incorporation after 60 mins by scintillation counting; how it was run: as §1
[16] = molecular target: Serine/threonine-protein kinase N1 (Homo sapiens, UniProt Q16512); experiment: Inhibition of recombinant PRK1 assessed as 33Pi incorporation after 60 mins by scintillation counting; how it was run: as §5
[17] = molecular target: NUAK family SNF1-like kinase 1 (Homo sapiens, UniProt O60285); experiment: (§8) Inhibition of recombinant ARK5 assessed as 33Pi incorporation after 60 mins by scintillation counting; how it was run: as §5
K562 [18] = experiment: Antiproliferative activity against human K562 cells after 24 hrs by MTT assay; type: functional, cell-based; conditions: for IC50: k562; for pIC50: Homo sapiens, K562, 24 h, read-out: IC50; how it was run: as §6
[19] = molecular target: Tyrosine-protein kinase receptor UFO (Homo sapiens) (UniProt P30530); experiment: as §2; how it was run: as §1
[20] = molecular target: Serine/threonine-protein kinase Nek2 (Homo sapiens) (UniProt P51955); experiment: as §3; how it was run: as §4
[21] = molecular target: NUAK family SNF1-like kinase 1 (Homo sapiens) (UniProt O60285); experiment: as §8; how it was run: as §5

Sequence of Aurora kinase B (Q96GD4 whole entry): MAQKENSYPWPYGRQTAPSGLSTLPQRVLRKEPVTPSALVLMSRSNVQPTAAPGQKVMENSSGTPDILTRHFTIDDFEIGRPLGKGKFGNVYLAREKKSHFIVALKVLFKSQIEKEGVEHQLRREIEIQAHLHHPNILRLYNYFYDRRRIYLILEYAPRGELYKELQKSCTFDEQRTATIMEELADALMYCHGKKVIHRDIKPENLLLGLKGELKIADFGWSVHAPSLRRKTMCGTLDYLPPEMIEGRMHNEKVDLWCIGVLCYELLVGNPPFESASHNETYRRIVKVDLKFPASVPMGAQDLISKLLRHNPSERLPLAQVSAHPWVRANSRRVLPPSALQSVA
Sequence of Serine/threonine-protein kinase PLK1 (P53350 whole entry): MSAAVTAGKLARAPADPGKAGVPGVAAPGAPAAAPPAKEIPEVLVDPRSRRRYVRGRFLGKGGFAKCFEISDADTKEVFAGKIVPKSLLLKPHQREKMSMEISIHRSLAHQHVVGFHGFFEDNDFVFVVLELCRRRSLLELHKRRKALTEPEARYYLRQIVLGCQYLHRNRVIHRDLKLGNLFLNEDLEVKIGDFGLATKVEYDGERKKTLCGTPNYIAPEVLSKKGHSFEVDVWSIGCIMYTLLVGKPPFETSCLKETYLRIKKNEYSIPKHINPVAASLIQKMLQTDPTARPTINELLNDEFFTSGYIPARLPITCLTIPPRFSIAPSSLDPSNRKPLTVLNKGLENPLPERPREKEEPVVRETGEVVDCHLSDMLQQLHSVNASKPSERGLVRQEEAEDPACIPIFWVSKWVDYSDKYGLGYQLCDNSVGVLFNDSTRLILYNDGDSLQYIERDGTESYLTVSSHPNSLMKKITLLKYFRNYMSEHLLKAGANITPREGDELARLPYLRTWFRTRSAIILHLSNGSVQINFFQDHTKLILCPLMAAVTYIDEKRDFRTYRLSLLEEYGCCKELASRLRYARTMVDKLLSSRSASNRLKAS
Sequence of Proto-oncogene tyrosine-protein kinase Src (P12931 2-536 limits assumed): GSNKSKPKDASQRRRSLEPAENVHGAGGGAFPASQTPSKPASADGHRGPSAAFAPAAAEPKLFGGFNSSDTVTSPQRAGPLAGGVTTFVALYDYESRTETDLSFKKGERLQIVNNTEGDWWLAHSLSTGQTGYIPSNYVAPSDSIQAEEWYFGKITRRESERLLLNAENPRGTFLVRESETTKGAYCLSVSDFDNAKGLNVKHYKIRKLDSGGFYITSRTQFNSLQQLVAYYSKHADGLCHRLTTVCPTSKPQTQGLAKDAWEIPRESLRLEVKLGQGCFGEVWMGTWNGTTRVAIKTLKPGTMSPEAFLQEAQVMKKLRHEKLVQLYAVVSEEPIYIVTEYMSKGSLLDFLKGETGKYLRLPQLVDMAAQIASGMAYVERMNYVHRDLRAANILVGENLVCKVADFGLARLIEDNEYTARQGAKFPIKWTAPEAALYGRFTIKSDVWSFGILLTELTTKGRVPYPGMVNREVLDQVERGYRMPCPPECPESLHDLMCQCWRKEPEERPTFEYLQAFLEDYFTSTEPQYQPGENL
Sequence of Vascular endothelial growth factor receptor 2 (P35968 whole entry): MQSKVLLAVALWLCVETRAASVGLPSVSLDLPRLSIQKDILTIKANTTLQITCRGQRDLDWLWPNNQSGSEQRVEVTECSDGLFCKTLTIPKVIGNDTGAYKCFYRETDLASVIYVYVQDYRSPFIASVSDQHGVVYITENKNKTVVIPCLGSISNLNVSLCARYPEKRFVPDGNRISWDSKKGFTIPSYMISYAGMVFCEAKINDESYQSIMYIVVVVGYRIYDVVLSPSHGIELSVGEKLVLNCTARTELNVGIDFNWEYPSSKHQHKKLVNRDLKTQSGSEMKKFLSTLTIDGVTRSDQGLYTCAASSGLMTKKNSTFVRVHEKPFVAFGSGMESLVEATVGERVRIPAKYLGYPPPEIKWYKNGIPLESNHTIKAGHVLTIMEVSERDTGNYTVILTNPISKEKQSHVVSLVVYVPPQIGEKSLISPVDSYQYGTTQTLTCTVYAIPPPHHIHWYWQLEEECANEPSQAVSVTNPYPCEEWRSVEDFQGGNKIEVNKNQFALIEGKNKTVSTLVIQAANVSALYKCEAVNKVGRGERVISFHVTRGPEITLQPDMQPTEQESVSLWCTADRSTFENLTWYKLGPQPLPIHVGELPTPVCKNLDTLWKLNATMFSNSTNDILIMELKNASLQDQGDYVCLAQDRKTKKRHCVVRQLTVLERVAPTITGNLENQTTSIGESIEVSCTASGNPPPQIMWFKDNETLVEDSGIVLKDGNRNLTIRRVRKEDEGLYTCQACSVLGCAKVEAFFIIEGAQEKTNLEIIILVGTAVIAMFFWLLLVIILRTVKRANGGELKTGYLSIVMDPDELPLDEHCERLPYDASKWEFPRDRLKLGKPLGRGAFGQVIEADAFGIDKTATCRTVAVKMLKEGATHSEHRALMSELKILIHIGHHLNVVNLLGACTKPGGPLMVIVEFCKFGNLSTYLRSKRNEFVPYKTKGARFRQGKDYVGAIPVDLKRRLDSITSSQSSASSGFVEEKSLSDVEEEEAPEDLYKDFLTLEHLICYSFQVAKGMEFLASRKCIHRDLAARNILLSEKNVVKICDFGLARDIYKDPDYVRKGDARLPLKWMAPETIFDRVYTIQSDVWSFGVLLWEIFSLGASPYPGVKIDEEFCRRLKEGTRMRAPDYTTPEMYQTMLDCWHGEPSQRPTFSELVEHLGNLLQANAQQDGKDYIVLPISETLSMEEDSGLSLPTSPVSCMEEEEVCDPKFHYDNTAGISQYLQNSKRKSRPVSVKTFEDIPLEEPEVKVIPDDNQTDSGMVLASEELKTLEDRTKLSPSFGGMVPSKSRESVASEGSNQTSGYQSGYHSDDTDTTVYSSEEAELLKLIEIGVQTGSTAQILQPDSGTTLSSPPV
Sequence of Hepatocyte growth factor receptor (P08581 whole entry): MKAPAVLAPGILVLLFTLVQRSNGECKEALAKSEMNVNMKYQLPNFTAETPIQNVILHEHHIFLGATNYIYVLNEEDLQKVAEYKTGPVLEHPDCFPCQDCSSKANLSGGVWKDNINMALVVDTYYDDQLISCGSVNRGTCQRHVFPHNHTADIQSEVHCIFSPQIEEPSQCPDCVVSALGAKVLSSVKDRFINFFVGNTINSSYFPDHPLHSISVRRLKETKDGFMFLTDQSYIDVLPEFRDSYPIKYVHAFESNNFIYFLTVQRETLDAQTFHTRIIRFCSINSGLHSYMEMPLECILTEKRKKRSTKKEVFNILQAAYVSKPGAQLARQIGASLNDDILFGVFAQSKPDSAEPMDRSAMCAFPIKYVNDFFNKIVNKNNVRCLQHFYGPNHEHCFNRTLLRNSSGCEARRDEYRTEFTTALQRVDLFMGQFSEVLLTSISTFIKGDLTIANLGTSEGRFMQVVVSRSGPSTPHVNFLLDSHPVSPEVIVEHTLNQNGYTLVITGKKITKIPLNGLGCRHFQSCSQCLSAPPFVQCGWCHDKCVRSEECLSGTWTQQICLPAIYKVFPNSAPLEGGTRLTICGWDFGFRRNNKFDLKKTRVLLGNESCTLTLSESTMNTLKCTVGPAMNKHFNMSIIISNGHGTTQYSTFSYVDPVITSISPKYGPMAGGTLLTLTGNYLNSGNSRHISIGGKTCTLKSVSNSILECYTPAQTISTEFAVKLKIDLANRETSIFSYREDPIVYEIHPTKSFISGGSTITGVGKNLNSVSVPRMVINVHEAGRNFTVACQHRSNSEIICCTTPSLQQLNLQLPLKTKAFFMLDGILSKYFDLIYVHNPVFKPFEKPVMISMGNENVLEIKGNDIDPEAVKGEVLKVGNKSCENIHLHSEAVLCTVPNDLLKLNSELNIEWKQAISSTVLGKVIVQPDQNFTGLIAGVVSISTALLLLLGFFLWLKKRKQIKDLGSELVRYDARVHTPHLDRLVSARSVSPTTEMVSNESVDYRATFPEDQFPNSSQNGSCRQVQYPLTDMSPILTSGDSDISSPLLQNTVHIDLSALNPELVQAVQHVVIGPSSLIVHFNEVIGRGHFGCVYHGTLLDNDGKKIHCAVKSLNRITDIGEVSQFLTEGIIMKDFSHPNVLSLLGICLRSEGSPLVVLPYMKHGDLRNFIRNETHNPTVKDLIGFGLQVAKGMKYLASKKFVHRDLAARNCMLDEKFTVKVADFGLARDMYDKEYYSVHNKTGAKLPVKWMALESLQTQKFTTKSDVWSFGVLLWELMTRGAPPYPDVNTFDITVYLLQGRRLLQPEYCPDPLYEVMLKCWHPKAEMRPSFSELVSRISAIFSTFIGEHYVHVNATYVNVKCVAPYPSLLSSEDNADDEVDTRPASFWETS
Sequence of Dual specificity mitogen-activated protein kinase kinase 1 (Q02750 whole entry): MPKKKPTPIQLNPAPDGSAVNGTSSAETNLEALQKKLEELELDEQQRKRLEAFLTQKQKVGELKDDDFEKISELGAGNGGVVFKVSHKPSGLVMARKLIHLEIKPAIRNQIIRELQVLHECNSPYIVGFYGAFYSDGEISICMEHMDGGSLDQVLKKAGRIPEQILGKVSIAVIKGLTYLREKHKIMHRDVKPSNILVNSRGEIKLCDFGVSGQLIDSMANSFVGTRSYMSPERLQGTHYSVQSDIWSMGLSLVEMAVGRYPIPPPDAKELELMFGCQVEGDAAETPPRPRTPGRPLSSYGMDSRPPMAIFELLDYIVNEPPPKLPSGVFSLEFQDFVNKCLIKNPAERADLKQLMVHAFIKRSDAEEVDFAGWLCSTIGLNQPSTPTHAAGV
Sequence of Serine/threonine-protein kinase Nek6 (Q9HC98 whole entry): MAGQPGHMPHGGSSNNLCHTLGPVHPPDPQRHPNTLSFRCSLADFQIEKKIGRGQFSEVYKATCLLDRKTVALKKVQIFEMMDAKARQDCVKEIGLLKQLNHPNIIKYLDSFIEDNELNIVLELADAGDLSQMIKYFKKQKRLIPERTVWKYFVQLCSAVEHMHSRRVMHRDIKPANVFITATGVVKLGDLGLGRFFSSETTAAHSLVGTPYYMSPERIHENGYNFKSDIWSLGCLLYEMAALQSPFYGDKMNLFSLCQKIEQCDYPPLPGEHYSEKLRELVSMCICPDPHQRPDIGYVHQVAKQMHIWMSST

SMILES: Cc1c(O)c(O)cc2oc3cc(O)cc(O)c3c(=O)c12 [ANOMALIN A]
- pIC50 (Aurora kinase B): 6.30
- pIC50 [1]: 6.10
- pIC50 [2]: 5.18
- pIC50 [3]: < 4.00
- pIC50 (HUVEC): 5.74
- pIC50 [4]: 4.08
- pIC50 [5]: 5.06
- pIC50 (Focal adhesion kinase 1): 4.82
- pIC50 [6]: 5.07
- pIC50 [7]: 5.96
- pIC50 [8]: 5.36
- IC50 (K562 [9]): Not Active
- pIC50 (L5178Y): 6.40
- pIC50 (A2780 [10]): 4.59
- pIC50 [11]: 4.17
- pIC50 [12]: 6.52
- pIC50 (A2780 [13]): 5.36
- pIC50 [14]: < 4.00
- pIC50 [15]: 4.89
- pIC50 [16]: 4.34
- pIC50 [17]: 4.81

SMILES: C=Cc1c(C)cc(O)c2c1[C@H](O)[C@H]1OC(=O)[C@]3(C)CC[C@@H]4C[C@@]24[C@H]13 [ARTHRININ A]
- IC50 (K562 [18]): Not Active
- IC50 (L5178Y): Not Active
- IC50 (A2780 [10]): Not Active
- IC50 (A2780 [13]): Not Active

SMILES: C=Cc1c(C)cc2c(c1O)[C@]13C[C@H]1CC[C@@]1(C)C(=O)O[C@H]([C@H]2O)[C@@H]31 [ARTHRININ B]
- IC50 (K562 [18]): Not Active
- IC50 (L5178Y): Not Active
- IC50 (A2780 [10]): Not Active
- IC50 (A2780 [13]): Not Active

SMILES: Cc1cc(O)c2c(c1)[C@H](O)[C@H]1OC(=O)[C@]3(C)CC[C@@H]4C[C@@]24[C@H]13 [ARTHRININ C]
- IC50 (K562 [18]): Not Active
- IC50 (L5178Y): Not Active
- IC50 (A2780 [10]): Not Active
- IC50 (A2780 [13]): Not Active

SMILES: C=Cc1c(C)cc(O)c2c1[C@H](O)[C@@H](O)[C@H]1[C@]23C[C@H]3CC[C@@]1(C)C(=O)OC [ARTHRININ D]
- IC50 (K562 [18]): Not Active
- IC50 (L5178Y): Not Active
- IC50 (A2780 [10]): Not Active
- IC50 (A2780 [13]): Not Active

SMILES: C/C=C1\NC(=O)[C@H](Cc2ccccc2)NC(=O)[C@@H](C(C)C)NC(=O)[C@@H]([C@H](C)CC)NC(=O)[C@H](NC(=O)[C@H](NC(=O)[C@H](CCCN)NC(=O)[C@H]2CCCN2C(=O)[C@H](NC(=O)[C@@H](NC(=O)[C@@H](NC(=O)[C@H](NC(=O)CCCC(C)C)C(C)C)[C@@H](C)O)C(C)C)C(C)C)[C@H](C)CC)[C@H](C)OC(=O)[C@H](C(C)C)NC1=O [KAHALALIDE F]
- pIC50 (L5178Y): 5.37

SMILES: C=C[C@@]1(C)C=C2C(=O)C(O)=C3[C@](C)(C(=O)O)CC[C@@H]4C[C@]34[C@]2(O)C(=O)C1 [MYROCIN A]
- inhibition (Aurora kinase B): inactive
- inhibition [1]: inactive
- inhibition [19]: inactive
- inhibition [3]: inactive
- pIC50 (HUVEC): 5.43
- inhibition [20]: inactive
- inhibition [5]: inactive
- pIC50 (K562 [18]): 4.38
- inhibition (Focal adhesion kinase 1): inactive
- inhibition [6]: inactive
- inhibition [7]: inactive
- inhibition [8]: inactive
- pIC50 (L5178Y): 5.56
- pIC50 (A2780 [10]): 3.81
- inhibition [11]: inactive
- inhibition [12]: inactive
- pIC50 (A2780 [13]): 4.55
- inhibition [14]: inactive
- inhibition [15]: inactive
- inhibition [16]: inactive
- inhibition [21]: inactive

SMILES: C=C[C@]1(C)C=C2[C@@H](O)[C@@H]3OC(=O)[C@@]4(C)CC[C@H]5C[C@]5([C@@H]34)[C@@]2(O)C(=O)C1 [MYROCIN D]
- inhibition (Aurora kinase B): inactive
- inhibition [1]: inactive
- inhibition [19]: inactive
- inhibition [3]: inactive
- pIC50 (HUVEC): 5.59
- inhibition [20]: inactive
- inhibition [5]: inactive
- pIC50 (K562 [18]): 4.30
- inhibition (Focal adhesion kinase 1): inactive
- inhibition [6]: inactive
- inhibition [7]: inactive
- inhibition [8]: inactive
- pIC50 (L5178Y): 5.69
- pIC50 (A2780 [10]): 4.18
- inhibition [11]: inactive
- inhibition [12]: inactive
- pIC50 (A2780 [13]): 4.38
- inhibition [14]: inactive
- inhibition [15]: inactive
- inhibition [16]: inactive
- inhibition [21]: inactive

SMILES: Cc1cc(O)cc2oc3cc(O)cc(O)c3c(=O)c12 [NORLICHEXANTHONE]
- pIC50 (Aurora kinase B): 5.52
- pIC50 [1]: 4.93
- pIC50 [2]: < 4.00
- pIC50 [3]: < 4.00
- pIC50 [4]: < 4.00
- pIC50 [5]: 4.12
- pIC50 (K562 [18]): 3.60
- pIC50 (Focal adhesion kinase 1): < 4.00
- pIC50 [6]: 4.48
- pIC50 [7]: 4.38
- pIC50 [8]: < 4.00
- pIC50 (L5178Y): 5.94
- pIC50 (A2780 [10]): 4.13
- pIC50 [11]: < 4.00
- pIC50 [12]: 6.52
- pIC50 (A2780 [13]): 4.17
- pIC50 [14]: < 4.00
- pIC50 [15]: 4.46
- pIC50 [16]: 4.26
- pIC50 [17]: 4.48

SMILES: CCN(CC)CCNC(=O)c1c(C)[nH]c(/C=C2\C(=O)Nc3ccc(F)cc32)c1C [SUNITINIB]
- pIC50 (HUVEC): 6.92
